pKi: −log10 of the molar value.
How the values were obtained:
Cavia porcellus [1] = species on record: Cavia porcellus; assay: Concentration displacing [3H]-sradipine binding to guinea pig ileum.
Outline: (§1)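 Guinea pig ileal longitudinal-muscle microsomes were prepared in 50 mM Tris with PMSF (pH 7.0) and spun down at 45 000g. Membranes (0.3 mg protein/mL) were preincubated 5 min with compound (10⁻⁶–10⁻¹¹ M), then incubated 60 min at room temperature with 0.2 nM [³H]-(+)-methylisradipine and 0.5 mM CaCl₂. Samples were filtered and counted. Nonspecific binding was set with 1 μM isradipine. Runs were 2–3 times in triplicate, analysed with LIGAND.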

Rattus norvegicus [2] = species on record: Rattus norvegicus; assay: Effect on [3H]sradipine binding to rat brain; type: tissue-based
Outline: (§2)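 Whole Sprague Dawley rat brain was homogenized in 25 mM HEPES/NaOH with 0.32 M sucrose and 0.1 mM PMSF (pH 7.4), and pellets were collected by centrifugation. Microsomes (0.3 mg protein/mL) received compound (10⁻⁶–10⁻¹¹ M) for a 5-min preincubation. Then 0.2 nM [³H]-(+)-methylisradipine was added with 0.5 mM CaCl₂, for 60 min at room temperature, followed by filtration and scintillation counting. Nonspecific binding was defined with 1 μM isradipine. Runs were 2–3 times in triplicate, fitted with LIGAND.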

[3] = Concentration displacing [3H]sradipine binding to rat heart.
Outline: (§3)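 Sprague Dawley rat ventricle microsomes were prepared in 50 mM Tris with PMSF (pH 7.4), with a final 100 000g spin. Membranes (0.3 mg protein/mL) were preincubated 5 min with compound (10⁻⁶–10⁻¹¹ M), then given 0.2 nM [³H]-(+)-methylisradipine with 0.5 mM CaCl₂ for 60 min at room temperature. Filter-bound label was counted. Nonspecific binding was taken from 1 μM isradipine. Experiments were repeated 2–3 times in triplicate, with LIGAND analysis.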

Rattus norvegicus [4] = species on record: Rattus norvegicus; assay: Effect on [3H]sradipine binding to rat heart.; outline: as §3
Cavia porcellus [5] = species on record: Cavia porcellus; assay: Effect on [3H]sradipine binding to guinea pig ileum.; outline: as §1
[6] = Concentration inhibiting [3H]sradipine binding to rat brain.; type: tissue-based; outline: as §2
Rattus norvegicus [7] = species on record: Rattus norvegicus; assay: Effect on [3H]sradipine binding to rat brain.; type: tissue-based; outline: as §2
[8] = Concentration displacing [3H]sradipine binding to rat brain.; type: tissue-based; outline: as §2
[9] = Concentration displacing [3H]-sradipine binding to rat brain; type: tissue-based; outline: as §2

Row | Bmax (Rattus norvegicus [2]) [fmol/mg] | pKi [3] | Bmax (Rattus norvegicus [4]) | pKi [6] | Bmax (Rattus norvegicus [7]) [fmol/mg] | pKi [8] | pKi [9] | SMILES | pKi (Cavia porcellus [1]) | Bmax (Cavia porcellus [5]) [fmol/mg]
1 | 77.2 | 7.89 | 65.3 fmol/mg | 7.74 | – | – | – | COC(=O)C1=C(C)NC(C)=C(C(=O)OC[C@@H]2CCCO2)[C@@H]1c1ccccc1[N+](=O)[O-] (stereo in doubt) | 7.61 | 261
2 | – | 9.22 | 74.9 fmol/mg | – | 74.9 | 9.24 | – | CO/C(O)=C1\C(C)=NC(C)=C(C(=O)OC[C@@H]2CCCO2)[C@H]1c1ccccc1[N+](=O)[O-] | 9.02 | 299
3 | 79.1 | 8.23 | 81.4 fmol/mg | – | – | – | 7.75 | CO/C(O)=C1\C(C)=NC(C)=C(C(=O)OC[C@H]2CCCO2)[C@@H]1c1ccccc1[N+](=O)[O-] | 7.96 | 250
4 | – | 9.00 | 84.7 fM/mg | – | 79.7 | – | 9.17 | COC(=O)C1=C(C)NC(C)=C(C(=O)OC[C@H]2CCCO2)[C@H]1c1ccccc1[N+](=O)[O-] (stereo in doubt) | 8.69 | 269

Source: ChEMBL document CHEMBL1128480 (J Med Chem, 1995)
